Runt-CBFb FRET: Runt domain-CBFb interaction inhibition | Q01196+Q13951 | Cerulean-Runt/Venus-CBFb FRET ratio 530/480, 1 h | inhibition, % at 20 µM | 220,000 compounds, 0.46% hits | AID 1496;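 active = inhibition over about 50% at 20 µM in the single-dose screen, limit read from the data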;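 also: 0% = DMSO wells and 100% = excess unlabeled CBFb competitor control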
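Assay system: Cerulean-Runt domain / Medium: Tris 50 mM pH 7.5, KCl, K2SO4, 0.01% BSA / Timing: protein complex preformed 1 h, compound exposure 1 h, room temperature, dark / Measured by: FRET, excitation 422 nm, emission at 530 and 480 nm / Evaluation: loss of energy transfer signal / Control set: 5 µM unlabeled CBFb as full-inhibition high control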
MEX-5 binding: C. elegans MEX-5 TCR-2 RNA binding activity | MEX-5/FITC-TCR2 RNA binding, fluorescence polarization; active compounds read low | activity score (negative = inhibition of binding), % at 10 µM | 300,000 compounds, 0.38% hits;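 active = inhibition past about -25% in most replicates, and total fluorescence under double the plate's negative control median, limit read from the data; inconclusive = replicates evenly split on the limit, or fluorescence at least double controls; inactive = too little inhibition in most replicates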;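 also: 0% = DMSO and -100% = 5 µM competing unlabeled TCR2 RNA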
Target sequence (Q9XUB2 whole entry, looked up): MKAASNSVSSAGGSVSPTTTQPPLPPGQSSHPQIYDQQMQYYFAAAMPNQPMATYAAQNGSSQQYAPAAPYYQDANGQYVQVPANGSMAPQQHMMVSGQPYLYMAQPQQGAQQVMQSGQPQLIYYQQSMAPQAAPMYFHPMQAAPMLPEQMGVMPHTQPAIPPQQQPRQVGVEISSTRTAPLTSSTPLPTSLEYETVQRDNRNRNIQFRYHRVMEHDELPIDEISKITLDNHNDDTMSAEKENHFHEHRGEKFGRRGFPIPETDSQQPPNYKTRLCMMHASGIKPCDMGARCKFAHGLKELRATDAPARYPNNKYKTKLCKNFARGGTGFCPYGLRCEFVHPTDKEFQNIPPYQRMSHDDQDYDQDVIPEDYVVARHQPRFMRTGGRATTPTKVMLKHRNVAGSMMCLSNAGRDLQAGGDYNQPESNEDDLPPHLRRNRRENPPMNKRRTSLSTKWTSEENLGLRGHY
Runt-SMMHC FRET: blocks binding of human RUNX1 Runt domain to CBFb-SMMHC; Cerulean-Runt/Venus-CBFb-SMMHC FRET ratio 530/480, 1 h; inhibition, % at 20 µM; 220,000 compounds, 0.74% hits; AID 1434;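 active = mean inhibition across duplicate retests at 20 µM reaching about 50%, limit read from the data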;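 also: 0% = DMSO wells and 100% = wells with excess untagged CBFb-SMMHC; inhibitors lower the FRET ratio by blocking Runt binding to CBFb-SMMHC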
RanGTP-Impb inh: disruptors of Ran-importin-beta complex formation – biochemical, FRET, CFP-Ran, YFP-importin-beta, homogeneous, primary screen. inhibition, % (no concentration beside the values). 300,000 compounds, 1.1% hits. AID 2216. cell-free CFP-Ran/YFP-importin-beta FRET ratio;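 active = more than half of the replicate wells show a fall in the fluorescence ratio signal beyond about 16%, limit read from the data, passing the limit was not always enough; inconclusive = exactly half of the replicate wells pass the set limit; inactive = fewer than half of replicates pass the limit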;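 also: 0% = DMSO wells and 100% = Ran loaded with GDP instead of GTP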
PKD1 kinase inh: PKD1 (human) kinase inhibition | Q15139 | PKD1 kinase fluorescence polarization assay | inhibition, % (no concentration beside the values) | 200,000 compounds, 0.056% hits | AID 797
EBV gp42 inh: inhibitors of Epstein-Barr virus glycoprotein 42; 220,000 compounds, 0.42% hits; Q1HVG2; inhibition, % (tested at 21.74 µM); Fluorescence polarization binding assay, mP read-out
Target sequence (Q1HVG2 whole entry, looked up): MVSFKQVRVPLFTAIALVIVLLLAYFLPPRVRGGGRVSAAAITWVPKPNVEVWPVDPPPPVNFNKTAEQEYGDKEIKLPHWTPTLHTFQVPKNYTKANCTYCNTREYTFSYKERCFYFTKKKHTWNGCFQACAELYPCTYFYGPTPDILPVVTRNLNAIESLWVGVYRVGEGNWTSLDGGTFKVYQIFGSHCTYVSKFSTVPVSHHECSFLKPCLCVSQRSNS
Active calls of the source: *; u = inconclusive; x = no result shown; + = active, no number. Shown are actives, neighbours in structure and some others; about 2% of the full set was active somewhere. Rule as the data show it, unless noted: active = inhibition above about 50%; inactive = the rest.

SMILES | Runt-CBFb FRET | MEX-5 binding | Runt-SMMHC FRET | RanGTP-Impb inh | PKD1 kinase inh | EBV gp42 inh
COc1cc2c3nnc(-c4ccccc4)c-3cn(Cc3ccccc3F)c2cc1OC | -24 | -59* | 26 | x | -11 | -151
CC(C)(C)OC(=O)NCCC(=O)Oc1ccc2ccc(=O)oc2c1 | 43 | -1 | 68* | 5 | 2 | -4
CC1CCC(NS(=O)(=O)c2ccc(N3CCCC3=O)cc2)CC1 (stereo not drawn) | x | 1 | x | 3 | x | x
COc1ccc(N/C=C\C(=O)c2ccc(C)cc2)cc1OC | -8 | -48* | -23 | 3 | -3 | -13
CC(Oc1ccc(Cl)cc1Cl)C(=O)NCCCn1ccnc1 (stereo not drawn) | 27 | 4 | 81* | -1 | 10 | -18
Cc1nc2c3ccccc3nc(NNC(=O)CCC(=O)N3CCN(c4ccccc4)CC3)n2n1 | x | -7 | x | -2 | x | x
CN1CCN(C(=O)c2cc3c(=O)n4ccccc4nc3s2)CC1 | x | 0 | x | 20* | x | x
Cc1cccc(N2C(=O)C(O)=C(C(=O)c3cccs3)C2c2ccc(F)cc2)n1 (stereo not drawn) | 0 | 0 | 5 | 1 | 1 | -20
CCCC12CN3CCN(CC(C3)/C1=N\NC(=O)c1ccc(C(C)(C)C)cc1)C2 | 4 | 2 | -2 | 1 | -4 | -4
COc1ncnc2c1NC1=C(S2)C(=NCCC(=O)O)CC(C)(C)C1 | 12 | -52* | 25 | -3 | -13 | 140*
C=CCNC(=S)Nc1ccc(C(N)=O)cc1 | 0 | -1 | -5 | 4 | -4 | -7
COc1ccc(Nc2nc(=O)c3cc([N+](=O)[O-])ccc3s2)cc1 | 2 | 1 | -1 | -1 | x | 61*
C=CCn1c(C)cc(C(=O)COC(=O)COc2ccccc2C#N)c1C | -3 | -1 | -1 | 3 | -7 | 90*
CCCCn1c(NS(=O)(=O)c2ccccc2)c(S(=O)(=O)c2ccc(C)cc2)c2nc3ccccc3nc21 | 6 | -2 | 53* | 51* | 0 | 7
N#Cc1c(-c2ccc(Cl)cc2)c2c([nH]c1=O)-c1ccccc1OC2 | 89* | -28* | 82* | 68* | x | 1
CCOC(=O)c1c(/N=C/c2ccccc2O)sc2c1CCC2 | 21 | -1 | 40 | -1 | 12 | -12
CC(=O)c1ccc(Nc2c3c(nc4ccccc24)CCCC3)cc1 | 2 | -4 | -2 | 6 | x | 86*
N#Cc1cc2c(=O)n3ccccc3nc2n(CCCn2ccnc2)c1=N | 12 | -2 | 40 | 140* | -13 | x
Nc1ccc2c(c1)Cc1cc([N+](=O)[O-])ccc1-2 | -20 | -2 | -57 | -16 | -2 | -5
N#C/C(=C\c1ccc(-c2ccccc2)cc1)c1nc(-c2ccco2)cs1 | -4 | -4 | -4 | -5 | -6 | -19
Cc1ccc(-c2nnc(CCC(=O)NCc3csc(C)n3)o2)s1 | 2 | -1 | 0 | -2 | x | 0
CCC(C)(C)c1ccc(OCC(=O)Nc2ccncc2)cc1 | x | -4 | x | 1 | x | x
Cc1ccc(S(=O)(=O)c2cc3c(=O)n4cccc(C)c4nc3n(CC3CCCO3)c2=N)cc1 (stereo not drawn) | 112* | x | 38 | x | x | x
CCc1ccc2nc(N(CCCN(C)C)C(=O)c3ccc(C(=O)c4ccccc4)cc3)sc2c1 | x | 1 | x | -3 | x | x
Cc1ccccc1N1CC(=O)N(c2ccccc2C)CC1=O | -2 | 1 | -1 | -2 | 1 | -1
SMILES | Runt-CBFb FRET | MEX-5 binding | Runt-SMMHC FRET | RanGTP-Impb inh | PKD1 kinase inh | EBV gp42 inh
O=C(/C=C/c1cn(CC(O)CN2CCCCCC2)c2ccccc12)c1cccs1 (stereo not drawn) | -116 | -11 | -106 | -20 | 6 | -145
O=C(Nc1ccccn1)c1cc2cc([N+](=O)[O-])ccc2s1 | -2 | -1 | 2 | 1 | 7 | 10
COc1ccc(C(=O)/C=C/NCc2ccc(C)cc2)cc1 | x | 4 | x | 25* | -3 | x
Cc1ccc2nc(SCC(=O)Nc3ccccc3N3CCOCC3)c(C#N)cc2c1 | 0 | 0 | 0 | -3 | 1 | 50*
COc1cc(/C=N/OCC(=O)NC2CCCCC2C)ccc1OCc1ccc(Cl)cc1 (stereo not drawn) | -4 | 3 | -2 | u | -10 | -22
COc1cc2ccc(=O)oc2c(O)c1OCC=C(C)C | 61* | -3 | 62* | 9 | 11 | -8
Cc1c2ccccc2nc2c(F)c(NC(C)C)c(F)c(F)c12 | 0 | -33* | -23 | -75 | 6 | 168*
O=C(Cc1cc(=O)oc2cc(O)ccc12)NC(Cc1ccc(Cl)cc1)C(=O)O (stereo not drawn) | x | 1 | x | 50* | x | x
COC(=O)c1cc(C(=O)NCc2ccccc2)c(=O)[nH]c1C | 0 | 0 | 1 | 3 | 9 | -34
O=[N+]1C2=C(CCCC2)N([O-])C12CCCC2 | -1 | 1 | -5 | 0 | -4 | -7
COc1cc2c(cc1OC)C1(Nc3c-2c(Cc2ccccc2)nn3-c2ccccc2)C(=O)Nc2ccccc21 (stereo not drawn) | 2 | 4 | -3 | 24* | -3 | -41
Cc1csc(NC(=O)CN2C(=O)c3ccccc3C2=O)c1C(N)=O | 1 | -5 | -2 | 3 | x | -13
Cc1cccc(NC(=O)COC(=O)c2cccc3c2C(=O)c2ccccc2C3=O)c1C | -1 | 1 | -1 | -4 | 3 | 2
N#CC1=C(N)OC2=C(CC/C2=C\c2ccccc2)C1c1ccccc1 (stereo not drawn) | -22 | -6 | -182 | 1 | 4 | 95*
Cc1ccc2oc(=O)c(/C=C(\O)c3ccccc3)nc2c1 | 2 | -5 | -3 | -1 | 5 | 59*
CNc1c(NS(=O)(=O)c2ccc(F)c(Cl)c2)c(=O)oc2ccccc12 | x | 0 | x | -3 | x | x
Cc1cccn2c(=O)c3cc(C#N)c(=NC(=O)c4ccncc4)n(CCCOC(C)C)c3nc12 | 97* | 32 | 38 | 140* | 3 | 37
CC(=O)NN1C(=O)c2ccccc2NC1c1ccccn1 (stereo not drawn) | 3 | -1 | 3 | -1 | -5 | 3
CCOC(=O)C(=O)/C(=C\N(C)C)c1onc(-c2ccccc2)c1C(=O)OC | 0 | 1 | -1 | 1 | 7 | 132*
O=C(CSc1n[nH]c(=O)[nH]c1=O)N/N=C/C=C\c1ccccc1 | 83* | 0 | -6 | 0 | -5 | -10
COCCn1c(N)c(C(=O)OCc2ccccc2)c2nc3ccccc3nc21 | 17 | -4 | 65* | 18* | -1 | 46
CC1(C)CC(=O)C=C(Nc2cccc(F)c2)C1 | x | 2 | x | 28* | x | x
c1ccc(-c2cn3nc(-c4ccccc4)c(-c4ccccc4)nc3n2)cc1 | x | -27* | -2 | -9 | 4 | 128*
O=C(Nc1ccccc1)c1sc(N2CCOCC2)nc1-c1ccccc1 | -2 | 4 | 0 | -1 | -8 | -3
